According to ChEMBL document CHEMBL1159121, “Synthesis, in vitro structure-activity relationship, and in vivo studies of 2-arylthiazolidine-4-carboxylic acid amides as anticancer agents” (Bioorg Med Chem, 2010):
Blank lines part the entries; values can stand above or below the compound they belong to.

Experiments:
[1] = Antiproliferative activity against mouse B16-F1 cells after 48 hrs by SRB assay; format: functional, cell-based; details: B16-F1, 48 h
Procedure, shortened: (§1)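 Melanoma lines and control fibroblasts grown at 37 °C, 5% CO2, then exposed to a wide concentration range for 48 h in round-bottom 96-well plates. Fixed with 10% TCA, stained with SRB, protein read at 560 nm. IC50 (50% growth inhibition versus untreated) obtained by nonlinear regression.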

[2] = tested on: A-375; experiment: Antiproliferative activity against human A375 cells after 48 hrs by SRB assay; format: functional, cell-based; details: A-375, 48 h; procedure, shortened: as §1
[3] = Antiproliferative activity against human WM164 cells after 48 hrs by SRB assay; format: functional, cell-based; details: WM164, 48 h; procedure, shortened: as §1
[4] = Cytotoxicity against human fibroblasts after 48 hrs by SRB assay; format: cell-based; details: Fibroblast; procedure, shortened: as §1
[5] = Selectivity ratio of IC50 for human fibroblasts to IC50 for human melanoma cells; format: ADME; details: human fibroblasts and human melanoma cells, read-out: Ratio IC50
[6] = tested on: DU-145; experiment: Antiproliferative activity against human DU145 cells after 96 hrs by SRB assay; format: functional, cell-based; details: DU-145, 96 h
Procedure, shortened: (§2)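 Prostate lines in RPMI1640/10% FBS; RH7777 in DMEM/10% FBS. Cells TCA-fixed, stained with 0.4% SRB, absorbance read at 540 nm. IC50 from nonlinear regression of % survival against concentration.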

[7] = tested on: PC-3; experiment: Antiproliferative activity against human PC3 cells after 96 hrs by SRB assay; format: functional, cell-based; details: PC-3, 96 h
[8] = tested on: RH7777; experiment: Cytotoxicity against rat RH7777 cells after 96 hrs by SRB assay; format: cell-based; details: RH7777, 96 h; procedure, shortened: as §2
[9] = tested on: RH7777; experiment: Selectivity ratio of IC50 for rat RH7777 cells to IC50 for human prostate cancer cells
Procedure, shortened: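 Ratio of RH7777 IC50 to the mean IC50 over four prostate lines (DU 145, PC-3, LNCaP, PPC-1). Prostate lines grown in RPMI1640/10% FBS and RH7777 in DMEM/10% FBS. Read by SRB (0.4%) at 540 nm; IC50 by nonlinear regression.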

[10] = tested on: LNCaP; experiment: Antiproliferative activity against human LNCAP cells after 96 hrs by SRB assay; format: functional, cell-based; procedure, shortened: as §2
[11] = tested on: PPC-1; experiment: Antiproliferative activity against human PPC1 cells after 96 hrs by SRB assay; format: functional, cell-based; details: PPC-1, 96 h; procedure, shortened: as §2

Structure (SMILES): CC(=O)Nc1ccc(C2N[C@H](C(=O)Nc3ccc(-c4ccccc4)cc3)CS2)cc1 (mixture of isomers)
IC50 [1]: 5.7 µM
IC50 [2]: 6.2 µM
IC50 [3]: 4.1 µM
IC50 [4]: 33.4 µM
selectivity ratio [5]: 6.3
IC50 [6]: 5 µM
IC50 [7]: 7.6 µM
IC50 [8]: 9.5 µM
Ratio IC50 [9]: 2
IC50 [10]: 3.5 µM
IC50 [11]: 2.9 µM

Structure (SMILES): CCCCCCCCCCCCCCCCNC(=O)[C@@H]1CSC(c2ccc(NC(=O)CCl)cc2)N1 (mixture of isomers)
IC50 [1]: 93.3 µM
IC50 [2]: 20.4 µM
IC50 [3]: 5.7 µM
IC50 [4]: 25.4 µM
selectivity ratio [5]: 0.6
IC50 [6]: 0.7 µM
IC50 [7]: 0.9 µM
IC50 [8]: 9.4 µM
Ratio IC50 [9]: 9.4
IC50 [10]: 2 µM
IC50 [11]: 0.4 µM

Structure (SMILES): CC(=O)Nc1ccc(C2N[C@H](C(=O)Nc3ccc4cc5ccccc5cc4c3)CS2)cc1 (mixture of isomers)
IC50 [1]: 5.6 µM
IC50 [2]: 3.1 µM
IC50 [3]: 1.4 µM
IC50 [4]: 13.5 µM
selectivity ratio [5]: 4
IC50 [6]: 0.9 µM
IC50 [7]: 0.8 µM
IC50 [8]: 2.6 µM
Ratio IC50 [9]: 2.5
IC50 [10]: 1.7 µM
IC50 [11]: 0.7 µM

Structure (SMILES): CCCCCCCCCCCCCCCCCCNC(=O)[C@@H]1CSC(c2cc(OC)c(OC)c(OC)c2)N1 (mixture of isomers)
IC50 [1]: 5.9 µM
IC50 [2]: 4.6 µM
IC50 [3]: 3 µM
IC50 [4]: 4.7 µM
selectivity ratio [5]: 1
IC50 [6]: 4.1 µM
IC50 [7]: 4.9 µM
IC50 [8]: 14 µM
Ratio IC50 [9]: 4.8
IC50 [10]: 1.6 µM
IC50 [11]: 1 µM

Structure (SMILES): CCCCCCCCCCCCCCCCNC[C@@H]1CSC(c2ccccc2)N1 (mixture of isomers)
IC50 [1]: 4.7 µM
IC50 [2]: 13 µM
IC50 [3]: 4.9 µM
IC50 [4]: 60 µM
selectivity ratio [5]: 8
IC50 [6]: 3.1 µM
IC50 [7]: 3.4 µM
IC50 [8]: 6.2 µM
Ratio IC50 [9]: 1.9
IC50 [10]: 3.9 µM
IC50 [11]: 2.5 µM

Structure (SMILES): CCCCCCCCCCCCCCCCNC[C@@H]1CSC(c2ccc(NC(C)=O)cc2)N1 (mixture of isomers)
IC50 [1]: 11.9 µM
IC50 [2]: 14.4 µM
IC50 [3]: 3.2 µM
IC50 [4]: 84.5 µM
selectivity ratio [5]: 8.6
IC50 [6]: 4.7 µM
IC50 [7]: 4.5 µM
IC50 [8]: 7.9 µM
Ratio IC50 [9]: 1.9
IC50 [10]: 4.7 µM
IC50 [11]: 2.4 µM

Structure (SMILES): CCCCCCCCCCCCCCCCNC(=O)[C@@H]1CSC(c2ccccc2OC)N1 (mixture of isomers)
IC50 [1]: 4.3 µM
IC50 [2]: 3 µM
IC50 [3]: 2.4 µM
IC50 [4]: 7.2 µM
selectivity ratio [5]: 2.2
IC50 [6]: 6.5 µM
IC50 [7]: 7.4 µM
IC50 [8]: 17.2 µM
Ratio IC50 [9]: 3.6
IC50 [10]: 3.6 µM
IC50 [11]: 1.7 µM

Structure (SMILES): CCCCCCCCC/C=C/CCCCCCCNC(=O)[C@@H]1CSC(c2ccccc2)N1 (mixture of isomers)
IC50 [1]: 10.1 µM
IC50 [2]: 5.3 µM
IC50 [4]: 12.4 µM
selectivity ratio [5]: 2.1
IC50 [6]: 1.5 µM
IC50 [7]: 2.1 µM
IC50 [8]: 8.9 µM
Ratio IC50 [9]: 6.5
IC50 [10]: 1.4 µM
IC50 [11]: 0.6 µM

Structure (SMILES): CCCCCCCCCCCCCCCCCCNC(=O)[C@@H]1CSC(c2ccc(OC)c(OC)c2)N1 (mixture of isomers)
IC50 [1]: 14.3 µM
IC50 [2]: 6.9 µM
IC50 [3]: 2.7 µM
IC50 [4]: 20.3 µM
selectivity ratio [5]: 2.5
IC50 [6]: 5.5 µM
IC50 [7]: 4.1 µM
IC50 [8]: 11.8 µM
Ratio IC50 [9]: 3.7
IC50 [10]: 2.4 µM
IC50 [11]: 0.9 µM

Now those with a lower IC50 [2], led by results:

IC50 [2]: 2.4 µM
IC50 [6]: 1.2 µM
IC50 [7]: 1.5 µM
IC50 [10]: 0.7 µM
Structure (SMILES): CCCCCCCCC/C=C\CCCCCCCNC(=O)[C@@H]1CSC(c2cc(OC)c(OC)c(OC)c2)N1 (mixture of isomers)
IC50 [1]: 4.7 µM
IC50 [3]: 1.3 µM
IC50 [4]: 4.8 µM
selectivity ratio [5]: 1.7
IC50 [8]: 8.4 µM
Ratio IC50 [9]: 8.6
IC50 [11]: 0.5 µM

IC50 [2]: 1.9 µM
IC50 [6]: 2.4 µM
IC50 [7]: 2.5 µM
IC50 [10]: 1.8 µM
Structure (SMILES): CCCCCC/C=C\CCCCCCCCNC(=O)[C@@H]1CSC(c2ccc(NC(C)=O)cc2)N1 (mixture of isomers)
IC50 [1]: 2.1 µM
IC50 [3]: 2 µM
IC50 [4]: 14 µM
selectivity ratio [5]: 7
IC50 [8]: 7.6 µM
Ratio IC50 [9]: 3.9
IC50 [11]: 1.1 µM

IC50 [2]: 1.8 µM
IC50 [6]: 3.2 µM
IC50 [7]: 6 µM
IC50 [10]: 1.4 µM
Structure (SMILES): CCCCCCCCCCCCCCCCNC(=O)[C@@H]1CSC(c2ccc(N(C)C)cc2)N1 (mixture of isomers)
IC50 [1]: 6.7 µM
IC50 [3]: 1.5 µM
IC50 [4]: 21 µM
selectivity ratio [5]: 6.3
IC50 [8]: 10 µM
Ratio IC50 [9]: 3.6
IC50 [11]: 0.4 µM

IC50 [2]: 1.8 µM
IC50 [6]: 1.1 µM
IC50 [7]: 1 µM
IC50 [10]: 0.5 µM
Structure (SMILES): CCCCCCCCCCCCCCCCNC(=O)[C@@H]1CSC(c2cccc(OC)c2)N1 (mixture of isomers)
IC50 [1]: 3 µM
IC50 [3]: 1.2 µM
IC50 [4]: 2.5 µM
selectivity ratio [5]: 1.3
IC50 [8]: 3.6 µM
Ratio IC50 [9]: 5.1
IC50 [11]: 0.2 µM

IC50 [2]: 1.6 µM
IC50 [6]: 2 µM
IC50 [7]: 2.6 µM
IC50 [10]: 1.3 µM
Structure (SMILES): CCCCCCCCC/C=C\CCCCCCCNC(=O)[C@@H]1CSC(c2ccc(OC)c(OC)c2)N1 (mixture of isomers)
IC50 [1]: 3.3 µM
IC50 [3]: 1.2 µM
IC50 [4]: 18.3 µM
selectivity ratio [5]: 9
IC50 [8]: 10 µM
Ratio IC50 [9]: 6.2
IC50 [11]: 0.6 µM

IC50 [2]: 1.5 µM
IC50 [6]: 2.3 µM
IC50 [7]: 1.6 µM
IC50 [10]: 1.4 µM
Structure (SMILES): CCCCCCCCCCCCCCCCNC(=O)[C@@H]1CSC(c2cccc(NC(C)=O)c2)N1 (mixture of isomers)
IC50 [1]: 2.2 µM
IC50 [3]: 1.1 µM
IC50 [4]: 6.3 µM
selectivity ratio [5]: 3.9
IC50 [8]: 4.9 µM
Ratio IC50 [9]: 3.4
IC50 [11]: 0.5 µM

IC50 [2]: 1.4 µM
IC50 [6]: 1.5 µM
IC50 [7]: 2 µM
IC50 [10]: 0.8 µM
Structure (SMILES): CCCCCCCCC/C=C/CCCCCCCNC(=O)[C@@H]1CSC(c2ccc(OC)c(OC)c2)N1 (mixture of isomers)
IC50 [1]: 3.2 µM
IC50 [3]: 1.1 µM
IC50 [4]: 16.3 µM
selectivity ratio [5]: 8.6
IC50 [8]: 9.4 µM
Ratio IC50 [9]: 8.2
IC50 [11]: 0.3 µM
